This note sets out measurements from PubChem BioAssay.

Activity calls are given as the source filed them.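 Rule for the calls, unless noted: active = Her2 level under about 52% in both replicate screens, with viability over 70% of control (limit read from the data); inconclusive = Her2 under the limit in one screen only, or viability under 70%; inactive = Her2 level above the set limit.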

Assay [1] in a line: Her2 expression decrease, cell viability multiplex – SKBR3 breast tumor cells, AlphaScreen, ATP viability, primary screen (AID 461).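 For Her2 level: lower value means less Her2 protein in the cells.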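 For viability: percent of carrier control wells set as 100% viability.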 Particulars: SKBR3 Her2 protein level, 18-24 h, measured here: SKBR3 viability, ATP luminescence, at 10 µM. (Bead proximity is the source of the signal in Alpha formats.)
Assay [2] deals with Receptor tyrosine-protein kinase erbB-2 (Homo sapiens) (UniProt P04626). The description is as above. Particulars: 18-24 h, at 10 µM, stronger effect = lower value.
The nature of assay [3]: reduced viability of SK-BR-3 breast cancer cells – cell-based, 24 h, human, pilot screen (AID 572;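 active = viability at or below 10% of carrier control in both of two separate runs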;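 note: compound exposure lasted between 18 and 24 h rather than exactly 24 h; 100% = carrier-treated control wells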). Particulars: SK-BR-3 viability, CellTiter-Glo luminescence, at 10 µM, stronger effect = lower value. (Cellular ATP, detected with luciferase, serves as a proxy for viable cell number.)
A short description of assay [4]: HUVEC growth inhibition – cell-based, human, primary screen (AID 575;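 active = viability at or below 30% in both replicate assays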;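 note: 100% = median of untreated cell wells with 0.1% DMSO on each plate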). Particulars: HUVEC proliferation, CellTiter-Glo luminescence, 72 h; at 10 µM; stronger effect = lower value. In a few lines:
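Test system: HUVEC primary cells. Quantity: 1250 endothelial cells in each well. Dosing: single-point 10 µM, DMSO 0.1% final. Incubation: 72 h treatment at 37 °C. Measured by: CTG luminescence. Control set: DMSO cell controls and MePR drug controls. Plate: collagen-coated 384-well format.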

Assay [5] in a line: H69AR cell proliferation blockers – human, duplicate replicates, primary screen (AID 580;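 active = viability at or under a set limit in both replicates, limit being median viability minus 3 SD, cut at about 48% in these data, passing the limit was not always enough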;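 note: 100% = mean luminescence of untreated wells and 0% = no signal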). The conditions noted are these: H69AR lung tumor cells viability, ATP luminescence, 72 h; at 10 µM; stronger effect = lower value.
The nature of assay [6]: MRP1 drug-resistance reversers in H69AR cells – cell-based, doxorubicin co-treatment, pilot screen (AID 601;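 active = viability loss from added drug above about 55%, and viability with drug at most 40%, in both replicates, limit read from the data, passing the limit was not always enough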). The conditions noted are these: CellTiter-Glo, 72 h, at 10 µM; for differential viability (reversal): stronger effect = higher value.
The nature of assay [7]: yeast transport mutant growth inhibition pilot in 384-well plates, post-Golgi transport modulator project (AID 636; in the data active = inhibition above about 31%). The conditions noted are these: absorbance 615 nm, about 18 h, stronger effect = higher value.
The nature of assay [8]: growth suppression of yeast trafficking mutant, preliminary HTS, modulators of trafficking downstream of Golgi apparatus project, 1536-format plate, OD 615 nm (AID 637; in the data active = inhibition above about 30%). Particulars: yeast transport mutant growth, absorbance 615 nm, 18 h; stronger effect = higher value.
Setting [9] is: H69AR cells + 2 uM doxorubicin, measured here: viability with 2 uM doxorubicin, stronger effect = lower value.
The mark [10] stands for this setting: H69AR cells, compound alone cytotoxicity.

Sequence of Receptor tyrosine-protein kinase erbB-2 (Homo sapiens) (P04626 whole entry, looked up): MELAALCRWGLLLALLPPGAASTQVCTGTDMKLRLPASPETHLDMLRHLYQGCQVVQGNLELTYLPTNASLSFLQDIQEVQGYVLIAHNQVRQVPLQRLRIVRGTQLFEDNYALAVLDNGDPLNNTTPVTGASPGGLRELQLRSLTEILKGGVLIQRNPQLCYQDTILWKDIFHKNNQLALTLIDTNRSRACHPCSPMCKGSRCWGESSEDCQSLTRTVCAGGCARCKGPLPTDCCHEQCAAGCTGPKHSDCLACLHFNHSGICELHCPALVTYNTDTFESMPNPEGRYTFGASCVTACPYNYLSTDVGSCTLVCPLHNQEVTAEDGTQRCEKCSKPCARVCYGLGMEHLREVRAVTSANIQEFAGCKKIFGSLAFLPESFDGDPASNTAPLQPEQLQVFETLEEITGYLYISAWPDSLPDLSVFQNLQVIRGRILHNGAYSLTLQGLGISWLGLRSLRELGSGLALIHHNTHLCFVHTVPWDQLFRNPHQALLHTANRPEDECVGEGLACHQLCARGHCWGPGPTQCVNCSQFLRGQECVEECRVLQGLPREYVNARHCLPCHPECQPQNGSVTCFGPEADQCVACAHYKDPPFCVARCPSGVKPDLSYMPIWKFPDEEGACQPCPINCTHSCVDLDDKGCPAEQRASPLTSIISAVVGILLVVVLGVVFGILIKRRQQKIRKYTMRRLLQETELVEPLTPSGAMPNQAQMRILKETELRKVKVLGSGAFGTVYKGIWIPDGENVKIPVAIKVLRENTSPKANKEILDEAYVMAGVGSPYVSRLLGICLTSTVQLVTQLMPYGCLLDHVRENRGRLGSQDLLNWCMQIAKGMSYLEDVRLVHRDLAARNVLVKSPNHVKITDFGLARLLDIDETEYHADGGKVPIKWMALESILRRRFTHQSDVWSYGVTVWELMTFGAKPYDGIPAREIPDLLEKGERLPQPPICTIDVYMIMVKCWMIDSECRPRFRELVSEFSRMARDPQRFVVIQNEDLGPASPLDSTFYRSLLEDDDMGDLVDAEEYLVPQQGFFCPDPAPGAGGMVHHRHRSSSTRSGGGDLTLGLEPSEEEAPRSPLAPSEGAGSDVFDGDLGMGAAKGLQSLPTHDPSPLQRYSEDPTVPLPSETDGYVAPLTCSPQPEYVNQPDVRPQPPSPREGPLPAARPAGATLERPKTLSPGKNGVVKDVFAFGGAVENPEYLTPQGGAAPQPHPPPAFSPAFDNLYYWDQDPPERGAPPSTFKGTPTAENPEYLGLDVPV

Consider `CN(C)S(=O)(=O)Nc1ccc(Br)cc1F`, for which the viability in assay [1] was 108%; in assay [3], 108% (inactive); in assay [4], 86.9% (inactive); in assay [5], 102% (inactive); in assay [6] (setting [9]), 88.5%; in assay [6] (setting [10]) it was 102%. The Her2 level in assay [2] is 82.5% (inactive). The differential viability (reversal) in assay [6] (H69AR cells + 2 uM doxorubicin) was 13.6% (inactive). The inhibition is -5.2% (inactive) in assay [7] and -8.1% (inactive) in assay [8].
As to `CC(=O)NC1(c2nnnn2CCOC(=O)Nc2ccc(Cl)cc2)CCCCC1`, the viability in assay [1] is 112%; in assay [3] it was 112% (inactive); in assay [4], 98.5% (inactive); in assay [5] it was 98.5% (inactive); in assay [6] (setting [9]), 85.4%; in assay [6] (setting [10]), 98.5%. The Her2 level in assay [2] is 89% (inactive). Moreover, in assay [6] (H69AR cells + 2 uM doxorubicin), the differential viability (reversal) was 13% (inactive). Besides, the inhibition in assay [7] is -3.29% (inactive); in assay [8], 8.69% (inactive).
As for `CN(C)/C=C1\N=C(c2ccc3c(c2)OCO3)OC1=O`, the viability in assay [1] is 91%; in assay [3] it was 91% (inactive); in assay [4], 94.4% (inactive); in assay [5], 98.1% (inactive); in assay [6] (setting [9]) it was 76.9%; in assay [6] (setting [10]), 98.1%. Moreover, the Her2 level in assay [2] is 94.5% (inactive). Also, the differential viability (reversal) in assay [6] (H69AR cells + 2 uM doxorubicin) was 21.1% (inactive). The inhibition is -1.56% (inactive) in assay [7] and -4.5% (inactive) in assay [8].
`Nc1nnc(-c2ccccc2)c(-c2ccccc2)n1`: the viability in assay [1] was 96.5%; in assay [3] it was 96.5% (inactive); in assay [4], 86.4% (inactive); in assay [5], 99.2% (inactive); in assay [6] (setting [9]), 94%; in assay [6] (setting [10]), 99.2%. The Her2 level in assay [2] was 90% (inactive). Besides, in assay [6] (H69AR cells + 2 uM doxorubicin), the differential viability (reversal) is 5.16% (inactive). In addition, the results for the inhibition in assay [7] and in assay [8] were -4.53% (inactive) and 7.42% (inactive), respectively.
As for `C[C@@H]1C[C@H]2[C@@H]3CCC4=CC(=O)C=C[C@]4(C)[C@@]3(F)[C@@H](O)C[C@]2(C)[C@@]1(O)C(=O)COP(=O)(O)O`, the viability in assay [1] is 99%; in assay [3], 99% (inactive); in assay [4] it was 102% (inactive); in assay [5] it was 97.9% (inactive); in assay [6] (setting [9]) it was 122%; in assay [6] (setting [10]), 97.9%. In addition, in assay [2], the Her2 level was 125% (inactive). In assay [6] (H69AR cells + 2 uM doxorubicin), the differential viability (reversal) is -24.3% (inactive).
Take `Nc1nc2sc3c(c2c(=O)s1)CCCC3`: the viability in assay [1] is 112%; in assay [3] it was 112% (inactive); in assay [4], 60.3% (inactive); in assay [5], 74.7% (inactive); in assay [6] (setting [9]), 78.1%; in assay [6] (setting [10]), 74.7%. The Her2 level in assay [2] is 108% (inactive). Also, in assay [6] (H69AR cells + 2 uM doxorubicin), the differential viability (reversal) is -3.39% (inactive). Besides, the inhibition was -2.24% (inactive) in assay [7] and 1.31% (inactive) in assay [8].
Regarding `O=C(C1CCN(c2nnnn2-c2ccccc2)CC1)N1CCN(c2ccccc2)CC1`, the viability in assay [1] is 106%; in assay [3] it was 106% (inactive); in assay [4], 85.6% (inactive); in assay [5], 79% (inactive); in assay [6] (setting [9]) it was 77.5%; in assay [6] (setting [10]), 79%. Moreover, in assay [2], the Her2 level is 87.5% (inactive). The differential viability (reversal) in assay [6] (H69AR cells + 2 uM doxorubicin) was 1.51% (inactive). Further, the results for the inhibition in assay [7] and in assay [8] were -5.27% (inactive) and 5.08% (inactive), respectively.
Take `CC1Cc2ccccc2N1NC(=O)c1ccc(Cl)c(S(N)(=O)=O)c1` (centres undefined): the viability is 93.5% in assay [1]; 93.5% (inactive) in assay [3]; 102% (inactive) in assay [4]; 91.4% (inactive) in assay [5]; 90% in assay [6] (setting [9]); 91.4% in assay [6] (setting [10]). Further, in assay [2], the Her2 level was 105% (inactive). Besides, the differential viability (reversal) in assay [6] (H69AR cells + 2 uM doxorubicin) is 1.41% (inactive).
Regarding `NC(=O)COC(=O)c1ccc(S(=O)(=O)N2CCCCCC2)cc1`, the viability in assay [1] was 93%; in assay [3], 93% (inactive); in assay [4], 92.8% (inactive); in assay [5], 88% (inactive); in assay [6] (setting [9]) it was 90.9%; in assay [6] (setting [10]) it was 88%. Further, in assay [2], the Her2 level is 104% (inactive). In addition, the differential viability (reversal) in assay [6] (H69AR cells + 2 uM doxorubicin) was -2.85% (inactive). In addition, the inhibition in assay [7] is -2.82% (inactive); in assay [8] it was -7.67% (inactive).
`Clc1ccc(Cn2c(CN3CCCC3)nc3ccccc32)cc1`: the viability in assay [1] was 92.5%; in assay [3], 92.5% (inactive); in assay [4], 85.5% (inactive); in assay [5] it was 73.3% (inactive); in assay [6] (setting [9]), 85.9%; in assay [6] (setting [10]) it was 73.3%. Further, the Her2 level in assay [2] is 112% (inactive). In assay [6] (H69AR cells + 2 uM doxorubicin), the differential viability (reversal) is -12.6% (inactive).
Consider `CCCC(=O)Nc1ncnc2c1ncn2[C@@H]1O[C@@H]2COP(=O)(O)O[C@H]2[C@H]1OC(=O)CCC`, for which the viability in assay [1] was 102%; in assay [3], 102% (inactive); in assay [4], 109% (inactive); in assay [5], 104% (inactive); in assay [6] (setting [9]), 90.8%; in assay [6] (setting [10]) it was 104%. Besides, the Her2 level in assay [2] is 104% (inactive). Also, in assay [6] (H69AR cells + 2 uM doxorubicin), the differential viability (reversal) is 13.3% (inactive).
Take `C[C@]12CC[C@@H]3c4ccc(O)cc4CC[C@H]3[C@@H]1CC[C@@H]2OC(=O)CCC(=O)O`: the viability in assay [1] was 118%; in assay [3] it was 118% (inactive); in assay [4], 99.3% (inactive); in assay [5] it was 105% (inactive); in assay [6] (setting [9]), 104%; in assay [6] (setting [10]), 105%. Further, in assay [2], the Her2 level was 111% (inactive). Besides, the differential viability (reversal) in assay [6] (H69AR cells + 2 uM doxorubicin) is 0.94% (inactive).
As to `Cc1cn([C@H]2C=C[C@@H](CO)O2)c(=O)[nH]c1=O`, the viability in assay [1] was 94%; in assay [3], 94% (inactive); in assay [4], 104% (inactive); in assay [5] it was 109% (inactive); in assay [6] (setting [9]), 86.2%; in assay [6] (setting [10]), 109%. In addition, the Her2 level in assay [2] is 94.5% (inactive). Also, the differential viability (reversal) in assay [6] (H69AR cells + 2 uM doxorubicin) is 22.8% (inactive).
As for `N=c1c[n+](N2CCOCC2)[n-]o1`, the viability in assay [1] is 114%; in assay [3] it was 114% (inactive); in assay [4], 97.7% (inactive); in assay [5], 96.5% (inactive); in assay [6] (setting [9]), 101%; in assay [6] (setting [10]) it was 96.5%. The Her2 level in assay [2] was 100% (inactive). In addition, the differential viability (reversal) in assay [6] (H69AR cells + 2 uM doxorubicin) was -4.17% (inactive).
With `OCCNCCCCOc1ccccc1F`, the viability was 84.5% in assay [1]; 84.5% (inactive) in assay [3]; 111% (inactive) in assay [4]; 102% (inactive) in assay [5]; 94.3% in assay [6] (setting [9]); 102% in assay [6] (setting [10]). The Her2 level in assay [2] is 128% (inactive). Moreover, the differential viability (reversal) in assay [6] (H69AR cells + 2 uM doxorubicin) was 8.07% (inactive). In addition, the inhibition in assay [7] is 2.69% (inactive); in assay [8], -8.17% (inactive).
With `Cc1ccc2cc(C(c3nnnn3CC3CCCO3)N3CCCC4(CCCCC4)C3)c(=O)[nH]c2c1` (centres undefined), the viability is 107% in assay [1]; 107% (inactive) in assay [3]; 97.9% (inactive) in assay [4]; 85.1% (inactive) in assay [5]; 93.6% in assay [6] (setting [9]); 85.1% in assay [6] (setting [10]). For the same molecule, in assay [2], the Her2 level was 92.5% (inactive). In addition, the differential viability (reversal) in assay [6] (H69AR cells + 2 uM doxorubicin) is -8.48% (inactive). The inhibition is -7.27% (inactive) in assay [7] and 0% (inactive) in assay [8].
On to `Cn1cc(NC(=O)c2cc(NC(=O)c3cc(NC=O)cn3C)cn2C)cc1C(=O)NCCC(=N)N`, for which the viability in assay [1] was 96%; in assay [3], 96% (inactive); in assay [4], 90.6% (inactive); in assay [5] it was 83.1% (inactive); in assay [6] (setting [9]), 96.3%; in assay [6] (setting [10]), 83.1%. Further, the Her2 level in assay [2] is 87.5% (inactive). Also, the differential viability (reversal) in assay [6] (H69AR cells + 2 uM doxorubicin) is -13.2% (inactive).

A word on the viability: it is a read-out of living cells in per cent, often relative to untreated cells. Usually inhibition stands for the change of the read-out against control, counted positive when it falls.
